Data on 16 molecules can be found in PubChem BioAssay.

The nature of test [1]: Her2 expression decrease, cell viability multiplex – SKBR3 breast tumor cells, AlphaScreen, ATP viability, primary screen (AID 461;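 active = Her2 level under about 52% in both replicate screens, with viability over 70% of control, limit read from the data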;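 as to Her2 level: lower value means less Her2 protein in the cells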;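 as to viability: percent of carrier control wells set as 100% viability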). The conditions noted are these: SKBR3 Her2 protein level, 18-24 h, measured here: SKBR3 viability, ATP luminescence, at 10 µM.
Test [2] concerns the target Receptor tyrosine-protein kinase erbB-2 (Homo sapiens) (UniProt P04626). Described as above. The conditions noted are these: 18-24 h, at 10 µM, stronger effect = lower value.
Test [3] in a line: reduced viability of SK-BR-3 breast cancer cells – cell-based, 24 h, human, pilot screen (AID 572;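 active = viability at or below 10% of carrier control in both of two separate runs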;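 also: compound exposure lasted between 18 and 24 h rather than exactly 24 h; 100% = carrier-treated control wells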). The conditions noted are these: SK-BR-3 viability, CellTiter-Glo luminescence, at 10 µM, stronger effect = lower value.
Test [4] in a line: HUVEC growth inhibition – cell-based, human, primary screen (AID 575;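 active = viability at or below 30% in both replicate assays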;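 also: 100% = median of untreated cell wells with 0.1% DMSO on each plate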). The conditions noted are these: HUVEC proliferation, CellTiter-Glo luminescence, 72 h; at 10 µM; stronger effect = lower value. The method in brief:
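material = primary HUVEC, no more than 12 passages | input = 1250 cells per well | controls = vehicle and MePR control wells | measured by = CTG luminescence | times = 72 h compound incubation | format = collagen-coated 384-well format | read-out = % viability vs DMSO wells | doses = single 10 µM dose, 0.1% DMSO, from 5x medium stock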

Test [5] is described as follows: H69AR cell proliferation blockers – human, duplicate replicates, primary screen (AID 580).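 Also: 100% = mean luminescence of untreated wells and 0% = no signal.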 The conditions noted are these: H69AR lung tumor cells viability, ATP luminescence, 72 h; at 10 µM; stronger effect = lower value.
Test [6] is described as follows: MRP1 drug-resistance reversers in H69AR cells – cell-based, doxorubicin co-treatment, pilot screen (AID 601;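 active = viability loss from added drug above about 55%, and viability with drug at most 40%, in both replicates, limit read from the data, passing the limit was not always enough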). The conditions noted are these: CellTiter-Glo, 72 h, at 10 µM; for differential viability (reversal): stronger effect = higher value.
The nature of test [7]: yeast transport mutant growth inhibition pilot in 384-well plates, post-Golgi transport modulator project (AID 636; in the data active = inhibition above about 31%). The conditions noted are these: absorbance 615 nm, about 18 h, stronger effect = higher value.
A short description of test [8]: growth suppression of yeast trafficking mutant, preliminary HTS, modulators of trafficking downstream of Golgi apparatus project, 1536-format plate, OD 615 nm (AID 637; in the data active = inhibition above about 30%). The conditions noted are these: yeast transport mutant growth, absorbance 615 nm, 18 h; stronger effect = higher value.
Where [9] appears, read: H69AR cells + 2 uM doxorubicin, measured here: viability with 2 uM doxorubicin, stronger effect = lower value.
The mark [10] stands for this setting: H69AR cells, compound alone cytotoxicity.

Calls of active or inactive are those of the source.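 The calls were made as follows, unless noted: active = viability at or under a set limit in both replicates, limit being median viability minus 3 SD (cut at about 48% in these data, passing the limit was not always enough); inconclusive = at or under the limit in just one replicate; inactive = at or above the limit in both replicates.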

Sequence of Receptor tyrosine-protein kinase erbB-2 (Homo sapiens) (P04626 whole entry, looked up): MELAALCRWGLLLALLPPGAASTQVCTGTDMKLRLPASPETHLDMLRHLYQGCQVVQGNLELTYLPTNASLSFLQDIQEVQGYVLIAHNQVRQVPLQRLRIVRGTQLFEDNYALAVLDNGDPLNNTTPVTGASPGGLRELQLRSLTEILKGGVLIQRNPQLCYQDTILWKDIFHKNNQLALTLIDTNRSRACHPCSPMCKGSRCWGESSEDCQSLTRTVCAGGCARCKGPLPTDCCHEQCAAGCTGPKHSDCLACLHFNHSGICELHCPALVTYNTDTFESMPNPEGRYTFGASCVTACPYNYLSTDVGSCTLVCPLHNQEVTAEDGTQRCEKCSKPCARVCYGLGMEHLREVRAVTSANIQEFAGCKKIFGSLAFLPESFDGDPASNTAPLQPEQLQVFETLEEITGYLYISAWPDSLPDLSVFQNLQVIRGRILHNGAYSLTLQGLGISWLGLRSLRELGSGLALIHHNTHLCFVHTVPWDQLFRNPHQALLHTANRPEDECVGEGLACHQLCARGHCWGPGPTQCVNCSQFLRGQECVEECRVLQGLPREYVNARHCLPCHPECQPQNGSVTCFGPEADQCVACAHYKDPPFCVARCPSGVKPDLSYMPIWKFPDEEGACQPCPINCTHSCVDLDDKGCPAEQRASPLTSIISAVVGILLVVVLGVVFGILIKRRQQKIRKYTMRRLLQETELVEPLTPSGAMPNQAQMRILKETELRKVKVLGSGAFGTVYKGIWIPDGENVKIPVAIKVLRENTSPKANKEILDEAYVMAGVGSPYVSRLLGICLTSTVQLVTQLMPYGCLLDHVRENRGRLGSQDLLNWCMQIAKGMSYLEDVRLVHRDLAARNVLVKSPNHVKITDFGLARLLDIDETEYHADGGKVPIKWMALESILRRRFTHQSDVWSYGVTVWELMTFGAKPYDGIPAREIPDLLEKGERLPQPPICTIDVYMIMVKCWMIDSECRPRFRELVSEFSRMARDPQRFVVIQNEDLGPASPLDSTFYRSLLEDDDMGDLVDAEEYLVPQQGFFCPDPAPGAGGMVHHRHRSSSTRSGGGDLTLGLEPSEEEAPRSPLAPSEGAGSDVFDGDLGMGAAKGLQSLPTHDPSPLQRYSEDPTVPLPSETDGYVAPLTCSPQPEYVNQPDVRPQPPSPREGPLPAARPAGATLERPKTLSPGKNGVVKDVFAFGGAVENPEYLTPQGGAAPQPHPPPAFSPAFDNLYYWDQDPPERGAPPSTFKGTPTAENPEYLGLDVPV

On to `O=C1CCCc2c1cc(C(=O)NCc1ccco1)c(=O)n2-c1ccc(Cl)cc1`, for which the viability in test [1] was 88%; in test [3], 88% (inactive); in test [4], 80.8% (inactive); in test [5], 93.5% (inactive); in test [6] (setting [9]), 80.5%; in test [6] (setting [10]), 93.5%. In addition, in test [2], the Her2 level was 110% (inactive). Besides, the differential viability (reversal) in test [6] (H69AR cells + 2 uM doxorubicin) is 13% (inactive). The inhibition was -4.8% (inactive) in test [7] and -3.39% (inactive) in test [8].

`CCOC(=O)c1c(NC(=O)c2cccs2)sc2c1CCN(C(=O)OCC)C2`: the viability in test [1] is 174%; in test [3], 174% (inactive); in test [4], 6.86% (active); in test [5], 23.3% (active); in test [6] (setting [9]), 25.5%; in test [6] (setting [10]) it was 23.3%. In test [2], the Her2 level is 13% (active). In test [6] (H69AR cells + 2 uM doxorubicin), the differential viability (reversal) is -2.25% (inactive). Moreover, the inhibition is 0.39% (inactive) in test [7] and -1.8% (inactive) in test [8].

Take `Cn1c(=O)c(-c2ccccc2)nn2c3ccccc3nc12`: the viability is 82.5% in test [1]; 82.5% (inactive) in test [3]; 90.8% (inactive) in test [4]; 90.8% (inactive) in test [5]; 91.6% in test [6] (setting [9]); 90.8% in test [6] (setting [10]). Moreover, the Her2 level in test [2] was 63.5% (inactive). Moreover, the differential viability (reversal) in test [6] (H69AR cells + 2 uM doxorubicin) is -0.73% (inactive). The inhibition is -7.03% (inactive) in test [7] and 3% (inactive) in test [8].

For the molecule `O=C(COc1ccccc1Cl)NCc1ccco1`, the viability in test [1] is 89.5%; in test [3], 89.5% (inactive); in test [4] it was 103% (inactive); in test [5], 107% (inactive); in test [6] (setting [9]) it was 91.6%; in test [6] (setting [10]) it was 107%. The Her2 level in test [2] was 78.5% (inactive). Further, the differential viability (reversal) in test [6] (H69AR cells + 2 uM doxorubicin) was 15.4% (inactive). Moreover, the inhibition in test [7] is -0.81% (inactive); in test [8], -3.93% (inactive).

`CCCCN(C)Cc1c(C)[nH]c2c(Cl)cccc2c1=O`: the viability in test [1] is 84.5%; in test [3] it was 84.5% (inactive); in test [4] it was 96% (inactive); in test [5], 90.6% (inactive); in test [6] (setting [9]), 76.9%; in test [6] (setting [10]) it was 90.6%. The Her2 level in test [2] is 87% (inactive). For the same molecule, the differential viability (reversal) in test [6] (H69AR cells + 2 uM doxorubicin) was 13.7% (inactive). The results for the inhibition in test [7] and in test [8] were -4.34% (inactive) and -2.06% (inactive), respectively.

For the molecule `COc1cccc(-c2nnc3sc(-c4ccc(C)cc4)nn23)c1`, the viability in test [1] is 103%; in test [3], 103% (inactive); in test [4], 57% (inactive); in test [5], 17.3% (active); in test [6] (setting [9]), 78.8%; in test [6] (setting [10]) it was 17.3%. The Her2 level in test [2] is 81% (inactive). Further, the differential viability (reversal) in test [6] (H69AR cells + 2 uM doxorubicin) is -61.5% (inactive). The values for the inhibition in test [7] and in test [8] were -5.92% (inactive) and -4.03% (inactive), respectively.

For `COC(=O)Nc1ccccc1C(=O)N1CCCCC1`, the viability in test [1] was 100%; in test [3], 100% (inactive); in test [4], 95.8% (inactive); in test [5], 99% (inactive); in test [6] (setting [9]) it was 92.9%; in test [6] (setting [10]), 99%. The Her2 level in test [2] is 93% (inactive). For the same molecule, in test [6] (H69AR cells + 2 uM doxorubicin), the differential viability (reversal) was 6.15% (inactive). The inhibition in test [7] was -5.33% (inactive); in test [8] it was -0.49% (inactive).

Consider `Cc1cc2oc(=O)cc(CN3CCN(Cc4ccc5c(c4)OCO5)CC3)c2cc1C`, for which the viability in test [1] is 96.5%; in test [3], 96.5% (inactive); in test [4], 84.3% (inactive); in test [5], 80.6% (inactive); in test [6] (setting [9]) it was 80%; in test [6] (setting [10]) it was 80.6%. In test [2], the Her2 level was 91.5% (inactive). Also, in test [6] (H69AR cells + 2 uM doxorubicin), the differential viability (reversal) is 0.615% (inactive). Further, the figures for the inhibition in test [7] and in test [8] were -5.73% (inactive) and -1.29% (inactive), respectively.

Turning to `COc1ccccc1NC(=O)CSc1nnc(CC(=O)Nc2ccccc2)n1C`, the viability is 96% in test [1]; 96% (inactive) in test [3]; 113% (inactive) in test [4]; 91% (inactive) in test [5]; 93.1% in test [6] (setting [9]); 91% in test [6] (setting [10]). Moreover, in test [2], the Her2 level was 80.5% (inactive). Further, in test [6] (H69AR cells + 2 uM doxorubicin), the differential viability (reversal) was -2.08% (inactive). Also, the inhibition was -2.99% (inactive) in test [7] and -2% (inactive) in test [8].

As to `CC1CCN(S(=O)(=O)c2ccc3[nH]cc(C(=O)NCCN4CCOCC4)c(=O)c3c2)CC1`, the viability is 108% in test [1]; 108% (inactive) in test [3]; 94% (inactive) in test [4]; 96.4% (inactive) in test [5]; 94.1% in test [6] (setting [9]); 96.4% in test [6] (setting [10]). In addition, the Her2 level in test [2] was 104% (inactive). In test [6] (H69AR cells + 2 uM doxorubicin), the differential viability (reversal) is 2.28% (inactive). The inhibition is -6.67% (inactive) in test [7] and -3.06% (inactive) in test [8].

Consider `Cc1nn(-c2ccc(F)cc2)c2nc(N)c(C#N)c(-c3cccs3)c12`, for which the viability in test [1] was 80.5%; in test [3] it was 80.5% (inactive); in test [4], 85.4% (inactive); in test [5] it was 86.2% (inactive); in test [6] (setting [9]), 81.3%; in test [6] (setting [10]), 86.2%. Also, in test [2], the Her2 level was 75.5% (inactive). Further, the differential viability (reversal) in test [6] (H69AR cells + 2 uM doxorubicin) was 4.98% (inactive). In addition, the inhibition in test [7] is -0.79% (inactive); in test [8], 3.44% (inactive).

For `CCOC(=O)Nc1ccc2c(c1)N(C(=O)CN(CC)CC)c1ccccc1C=C2`, the viability in test [1] is 87.5%; in test [3], 87.5% (inactive); in test [4], 97.3% (inactive); in test [5], 91.4% (inactive); in test [6] (setting [9]), 82.8%; in test [6] (setting [10]), 91.4%. The Her2 level in test [2] was 93% (inactive). For the same molecule, in test [6] (H69AR cells + 2 uM doxorubicin), the differential viability (reversal) is 8.63% (inactive). Also, the inhibition in test [7] was -4.61% (inactive); in test [8], 5.9% (inactive).

In the case of `CCOc1ncccc1C(=O)OCC(=O)N1CC(=O)Nc2ccccc21`, the viability in test [1] was 87%; in test [3] it was 87% (inactive); in test [4], 100% (inactive); in test [5], 99.7% (inactive); in test [6] (setting [9]), 97.7%; in test [6] (setting [10]), 99.7%. Also, in test [2], the Her2 level is 97% (inactive). Besides, in test [6] (H69AR cells + 2 uM doxorubicin), the differential viability (reversal) is 2.01% (inactive). For the same molecule, the inhibition in test [7] is -0.78% (inactive); in test [8], -4.92% (inactive).

Take `CC(C)CN(C(=O)COC(=O)Cc1n[nH]c(=O)c2ccccc12)C1CCS(=O)(=O)C1` (stereo not given): the viability in test [1] was 97.5%; in test [3], 97.5% (inactive); in test [4], 93.6% (inactive); in test [5], 90.1% (inactive); in test [6] (setting [9]) it was 85.7%; in test [6] (setting [10]) it was 90.1%. Also, the Her2 level in test [2] was 98.5% (inactive). Moreover, the differential viability (reversal) in test [6] (H69AR cells + 2 uM doxorubicin) was 4.47% (inactive). Also, the inhibition was -3.12% (inactive) in test [7] and -1.75% (inactive) in test [8].

Take `CC(NC(=O)COc1ccccc1)C(=O)NC1=NCCS1` (stereo not given): the viability is 89% in test [1]; 89% (inactive) in test [3]; 88.8% (inactive) in test [4]; 94.4% (inactive) in test [5]; 90.8% in test [6] (setting [9]); 94.4% in test [6] (setting [10]). Besides, the Her2 level in test [2] is 124% (inactive). Moreover, in test [6] (H69AR cells + 2 uM doxorubicin), the differential viability (reversal) is 3.6% (inactive). For the same molecule, the inhibition is -4.36% (inactive) in test [7] and -11.8% (inactive) in test [8].

For `Cn1c(SC/C=C/c2ccccc2)nnc1-c1cnccn1`, the viability in test [1] was 80.5%; in test [3], 80.5% (inactive); in test [4] it was 114% (inactive); in test [5], 94.3% (inactive); in test [6] (setting [9]) it was 84%; in test [6] (setting [10]) it was 94.3%. For the same molecule, the Her2 level in test [2] is 102% (inactive). The differential viability (reversal) in test [6] (H69AR cells + 2 uM doxorubicin) was 10.3% (inactive). Moreover, the values for the inhibition in test [7] and in test [8] were 2.27% (inactive) and -5.48% (inactive), respectively.
